The text below walks through data of ChEMBL document CHEMBL4024711, “Design, synthesis and biological evaluation of novel nitric oxide-donating protoberberine derivatives as antitumor agents” (Eur J Med Chem, 2017).

Activity calls are given as the source filed them. The rule behind the calls is not given here.

One data set deals with HepG2. As to the kind of experiment: Cytotoxicity against human HepG2 cells after 72 hrs by MTT assay. Format: functional, cell-based. To be noted: HepG2, 72 h. The gist of the method: (§1)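 MTT assay. Cells were plated and grown 24 h at 37 °C, 5% CO2, then exposed to compound in medium with 0.1% DMSO for 72 h. MTT (5 mg/mL in PBS) was added for 4 h and absorbance read at 490 nm. IC50 was taken from dose-response curves; at least three independent experiments.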
In general terms: Tetrazolium dyes change colour on reduction, which living cells bring about.

In another data set the test system is HL-60. Put plainly: Cytotoxicity against human HL60 cells after 72 hrs by MTT assay. Format: functional, cell-based. To be noted: HL-60, 72 h. The gist of the method:
as §1

Another data set relates to SMMC-7721. As to the kind of experiment: Cytotoxicity against human SMMC7721 cells after 72 hrs by MTT assay. To be noted: SMMC-7721, 72 h. Format: functional, cell-based. The gist of the method:
as §1

The next data set concerns HCT-116. Put plainly: Cytotoxicity against human HCT116 cells after 72 hrs by MTT assay. To be noted: HCT-116, 72 h. Format: functional, cell-based. The procedure, abridged:
as §1

Another data set concerns L02. Put plainly: Cytotoxicity against human LO2 cells after 72 hrs by MTT assay. Format: cell-based. To be noted: L02, 72 h. The procedure, abridged:
as §1

Data set [1] in a line: Induction of NO release assessed as nitrite formation in PBS at 100 uM up to 300 mins by Griess assay. The procedure, abridged: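 Compound at 100 μM was incubated at 37 °C in PBS, pH 7.4, containing 2% DMSO and 5.0 mM L-cysteine, in acellular or HepG2 cell lysates, and sampled over time. Samples were mixed with Griess reagent at 37 °C for 15 min and read at 540 nm. Nitrite was quantified against a sodium nitrite standard curve, in triplicate.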
(Griess reagent forms a coloured azo dye with nitrite.)

The subject of data set [2] is H22. As to the kind of experiment: Antitumor activity against human H22 cells xenografted in ICR mouse assessed as tumor growth inhibition at 20 mg/kg, iv administered once daily for 21 days measured post last dose relative to control. To be noted: 504 h, read-out: TGI. In general terms: Xenograft models place foreign cells or tissue in a host animal.
The test system of data set [3] is H22. Put plainly: Antitumor activity against […] H22 cells xenografted in ICR mouse assessed as tumor growth inhibition at 30 mg/kg, iv administered once daily for 21 days measured post last dose relative to control. Format: functional. To be noted: 504 h, read-out: TGI.
Another data set deals with Mus musculus. As to the kind of experiment: Toxicity in ICR mouse xenografted with […] cells assessed as body weight at 30 mg/kg, iv administered once daily for 21 days measured post last dose (reference value: 26 +/- 0.6 g). Format: organism-based. To be noted: in vivo, 504 h.

For the compound `COc1ccc2cc3[n+](cc2c1OC)CCc1cc2c(cc1-3)OCO2` [BERBERINE CHLORIDE], the IC50 (in general, the concentration that inhibits the measured activity by half) in the data set with HepG2 is 49 µM; with HL-60, 27.4 µM; in the data set on SMMC-7721, 25.9 µM; in the data set with HCT-116, 40 µM; in the data set with L02 it was 71.5 µM.

`COc1cc2c(cc1OC)-c1c(Br)c3ccc(OC)c(OCCCCCCCCCCO[N+](=O)[O-])c3c[n+]1CC2`: in the data set on HepG2, the IC50 is 3.01 µM.

In the case of `COc1ccc2cc3[n+](cc2c1OCCCCCO[N+](=O)[O-])CCc1cc2c(cc1-3)OCO2`, the IC50 in the data set on HepG2 turned out to be 12.4 µM.

The compound `COc1ccc2cc3[n+](cc2c1OCCCCCCO[N+](=O)[O-])CCc1cc2c(cc1-3)OCO2` had an IC50 in the data set on HepG2 of 8.51 µM.

In the case of `COc1ccc2cc3[n+](cc2c1OCCCCO[N+](=O)[O-])CCc1cc2c(cc1-3)OCO2`, the IC50 with HepG2 is 18.4 µM. In addition, the outcome in [1] was Active.

Turning to `COc1ccc2cc3[n+](cc2c1OCCCCCCCCO[N+](=O)[O-])CCc1cc2c(cc1-3)OCO2`, the IC50 in the data set with HepG2 was determined as 2.47 µM; in the data set with HL-60 it was 1.42 µM; with SMMC-7721 it was 2.82 µM; in the data set with HCT-116, 1.58 µM; with L02, 33.8 µM. In data set [1], the outcome was Active.

For `COc1ccc2cc3[n+](cc2c1OC(=O)CCCCCCCCCO[N+](=O)[O-])CCc1cc2c(cc1-3)OCO2`, in the data set on HepG2, the IC50 was over 100 µM.

For `COc1cc2c(cc1OC)-c1cc3ccc(OC)c(OCCCCCCCCO[N+](=O)[O-])c3c[n+]1CC2`, it took 3.91 µM to reach half-maximal inhibition in the data set with HepG2 (IC50). In addition, in data set [1], the result was Active.

In the data set on HepG2, `COc1ccc2cc3[n+](cc2c1OC(=O)CCCCCCCO[N+](=O)[O-])CCc1cc2c(cc1-3)OCO2` showed a concentration for half-maximal inhibition (IC50) of over 100 µM. Besides, the result in [1] was Active.

The compound `COc1ccc2cc3[n+](cc2c1OCCCCCCCCCCO[N+](=O)[O-])CCc1cc2c(cc1-3)OCO2` had an IC50 with HepG2 of 4.34 µM.

Turning to `COc1ccc2cc3[n+](cc2c1OCCCO[N+](=O)[O-])CCc1cc2c(cc1-3)OCO2`, the IC50 in the data set on HepG2 stood at 22 µM.

Compound `COc1ccc2c(c1OCCCCCCCCO[N+](=O)[O-])CN1CCc3cc4c(cc3C1C2)OCO4` (stereo unspecified) had a half-inhibitory concentration (IC50) in the data set on HepG2 of over 100 µM.

As for `COc1ccc2c(Br)c3[n+](cc2c1OCCCCCCCCO[N+](=O)[O-])CCc1cc2c(cc1-3)OCO2`, half-maximal inhibition in the data set on HepG2 (IC50) was put at 4.14 µM. Besides, the outcome in data set [1] was Active.

In the case of `COc1ccc2cc3[n+](cc2c1OCCO[N+](=O)[O-])CCc1cc2c(cc1-3)OCO2`, the IC50 with HepG2 was found to be 25.2 µM.

`COc1cc2c(cc1OC)-c1cc3ccc(OC)c(OCCCCCCCCCCCCO[N+](=O)[O-])c3c[n+]1CC2`: the IC50 in the data set on HepG2 amounted to 2.55 µM.

Regarding `COc1ccc2cc3[n+](cc2c1OC(=O)CCCCCO[N+](=O)[O-])CCc1cc2c(cc1-3)OCO2`, the IC50 in the data set with HepG2 was over 100 µM.

Turning to `O=P1(N(CCCl)CCCl)NCCCO1` (stereo unspecified) [CYCLOPHOSPHAMIDE ANHYDROUS], in the data set with H22 [2], the inhibition in vivo at 20 mg/kg was 67.1%.

In the data set with HepG2, `COc1cc2c(cc1OC)-c1cc3ccc(OC)c(OCCCCCCCCCCO[N+](=O)[O-])c3c[n+]1CC2` yielded a half-maximal inhibitory concentration (IC50) of 5.59 µM.

The compound `COc1ccc2cc3[n+](cc2c1OCCCCCCCCCCCCO[N+](=O)[O-])CCc1cc2c(cc1-3)OCO2` yielded an IC50 with HepG2 of 2.52 µM. For the same compound, the result in [1] was Active.

`COc1cc2c(cc1OC)-c1cc3ccc(OC)c(OC)c3c[n+]1CC2.[Cl-]` [PALMATINE CHLORIDE]: the IC50 with HepG2, in the data set with HL-60, with SMMC-7721, in the data set with HCT-116 and with L02 was over 100 µM in each case. In addition, in the data set on H22 [3], the inhibition in vivo at 30 mg/kg stood at 41.6%. In the data set on Mus musculus, the Activity is recorded as 25.5 g.

In the data set on HepG2, `COc1cc2c(cc1OC)-c1c(Br)c3ccc(OC)c(OCCCCCCCCCCCCO[N+](=O)[O-])c3c[n+]1CC2` registered an IC50 of 1.98 µM.
